Hits are enriched below; roughly 2.3% of the tested compounds scored in any of these assays.
MEKK2 mut-MEK5: signal of MEK5 binding to mutant human MEKK2 PB1 domain; bead flow cytometry, Alexa488-MEK5 binding to MEKK2 mutant; percent response, % at 10 µM; 290,000 compounds, 0.35% hits; AID 1530; in the data active means percent response above about 24%, passing the limit was not always enough
MEKK2wt PB1 HTS: raises or lowers MEK5 binding to wildtype human MEKK2 PB1 domain. Q9Y2U5. bead flow cytometry, Alexa488-MEK5 binding to MEKK2 WT; actives lie on both sides. binding response (% of control), % at 10 µM. 290,000 compounds, 1.1% hits; in the data active means binding response below about 67% or above about 130%
MEKK3 PB1 HTS: modulators (inhibitors or enhancers) of MEK5 binding to human MEKK3 PB1 domain; Q99759; 290,000 compounds, 1.4% hits; binding response (% of control), % at 10 µM; bead-based flow cytometry, Alexa488-MEK5 binding to MEKK3; actives lie on both sides; 0 = blocked by unlabeled MEK5, 100 = vehicle;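 active means binding response more than 3 SD above or below the average of its plate-row segment, actives on both sides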;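 further: Alexa488 bead fluorescence after subtracting the streptavidin-only scavenger bead signal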
ABCB1 inh: inhibitors of human ABCB1 transporter, ABCG2 counter-screen. inhibition, % at 6.6 µM. CCRF-Adr cells, JC-1 efflux, flow cytometry. AID 1326. 190,000 compounds, 0.067% hits. P08183; in the data active means inhibition above about 40%;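 further: 0% = vehicle and 100% = reference inhibitor; higher value means more JC-1 retained so stronger ABCB1 efflux block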
Target sequence (P08183 whole entry, looked up): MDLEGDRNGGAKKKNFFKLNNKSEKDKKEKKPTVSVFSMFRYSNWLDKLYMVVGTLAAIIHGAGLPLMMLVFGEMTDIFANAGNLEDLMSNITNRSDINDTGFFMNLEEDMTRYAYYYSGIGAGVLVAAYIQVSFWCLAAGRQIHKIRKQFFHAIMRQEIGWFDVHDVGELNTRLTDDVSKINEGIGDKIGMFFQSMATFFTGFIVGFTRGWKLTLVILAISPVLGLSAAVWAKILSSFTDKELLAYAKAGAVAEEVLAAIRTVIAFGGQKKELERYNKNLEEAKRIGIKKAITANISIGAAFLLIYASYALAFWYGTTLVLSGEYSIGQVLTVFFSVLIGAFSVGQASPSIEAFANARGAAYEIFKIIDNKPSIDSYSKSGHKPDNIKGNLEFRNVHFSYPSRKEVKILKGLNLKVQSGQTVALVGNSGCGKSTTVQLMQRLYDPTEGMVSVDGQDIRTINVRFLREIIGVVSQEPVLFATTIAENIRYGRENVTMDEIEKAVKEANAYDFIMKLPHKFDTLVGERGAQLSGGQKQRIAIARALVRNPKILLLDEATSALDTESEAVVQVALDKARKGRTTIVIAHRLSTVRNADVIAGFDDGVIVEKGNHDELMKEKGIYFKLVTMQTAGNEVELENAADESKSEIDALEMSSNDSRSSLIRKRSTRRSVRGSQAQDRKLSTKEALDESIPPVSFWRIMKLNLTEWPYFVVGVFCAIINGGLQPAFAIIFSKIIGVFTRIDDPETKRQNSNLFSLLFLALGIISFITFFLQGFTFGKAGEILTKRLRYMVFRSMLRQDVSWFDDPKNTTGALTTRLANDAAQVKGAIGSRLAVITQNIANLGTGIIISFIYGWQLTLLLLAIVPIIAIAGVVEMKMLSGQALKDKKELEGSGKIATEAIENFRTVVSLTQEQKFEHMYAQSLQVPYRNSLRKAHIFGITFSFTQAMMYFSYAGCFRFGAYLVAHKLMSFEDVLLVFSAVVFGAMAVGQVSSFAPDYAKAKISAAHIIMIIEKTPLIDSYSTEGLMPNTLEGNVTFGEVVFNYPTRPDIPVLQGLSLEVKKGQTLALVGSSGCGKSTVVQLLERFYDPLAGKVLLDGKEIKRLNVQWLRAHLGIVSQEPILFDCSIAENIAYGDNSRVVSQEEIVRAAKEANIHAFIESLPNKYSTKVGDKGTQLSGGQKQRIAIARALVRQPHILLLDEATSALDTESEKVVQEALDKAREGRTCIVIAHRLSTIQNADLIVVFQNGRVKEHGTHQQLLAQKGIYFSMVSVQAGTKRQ
ABCG2 inh: inhibitors of human ABCG2 transporter, ABCB1 counter-screen | Q9UNQ0 | IgMXP3 cells, JC-1 efflux, flow cytometry | inhibition, % at 6.6 µM | 190,000 compounds, 0.1% hits;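 active means inhibition above 80%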;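 further: 0% = DMSO and 100% = nicardipine control wells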
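Times: 10 min at 25 °C | Test system: Two drug-resistant human cell lines, ABCG2 and ABCB1 | Quantity: 3 million cells/mL final, two lines in 1:1 ratio | Signal: Flow cytometry, 530 nm JC-1 signal | Dosing: Compound at 6.6 µM | Controls: Nicardipine and DMSO wells | Reagent: JC-1 as fluorescent efflux pump substrate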
MEKK2wt confirm: raises or lowers MEK5 binding to wildtype human MEKK2, retest; shares compounds with MEKK3 PB1 HTS; bead flow cytometry, Alexa488-MEK5 binding to MEKK2 WT; actives lie on both sides; binding response (% of control), % at 10 µM; AID 1892; 5,900 compounds, 2.4% hits; in the data active means binding response below about 16% or above about 210%; inactive means in between
MEKK2mut confirm: signal of MEK5 binding to mutant human MEKK2, retest | shares compounds with MEKK3 PB1 HTS | bead flow cytometry, Alexa488-MEK5 binding to MEKK2 mutant | 5,900 compounds, 2% hits | percent response, % at 10 µM; in the data active means percent response mostly above about 71%, no sharp cut-off; inactive means mostly below about 38%;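 further: higher means compound restores mutant binding toward wildtype level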
MEKK3 confirm: confirmation of inhibitors of MEK5 binding to human MEKK3 | shares compounds with MEKK3 PB1 HTS | bead flow cytometry, Alexa488-MEK5 binding to MEKK3; hits give low values | binding response (% of control), % at 10 µM | 5,900 compounds, 1.8% hits | AID 1894;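 active means binding response below 72% of control, or above a set upper limit, though filed actives all read lower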;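 further: 100% = DMSO only wells and 0% = binding blocked by excess unlabeled MEK5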
* = called active by the depositor; [ ] = dose if it differs, or a comment.

Screening CN(C)c1nc(NCc2ccccc2)nc(N/N=C/c2cccc(Br)c2)n1 returned MEKK2 mut-MEK5 15, MEKK2wt PB1 HTS 139*, MEKK3 PB1 HTS 108, ABCB1 inh 0, ABCG2 inh 2, MEKK2wt confirm 125, MEKK2mut confirm 13 and MEKK3 confirm 106.
CCn1cc(C(=O)NCc2ccc3c(c2)OCO3)c(=O)c2cc(F)c(N3CCN(C)CC3)cc21 was read as MEKK2 mut-MEK5 12, MEKK2wt PB1 HTS 138*, MEKK3 PB1 HTS 105, ABCB1 inh 4, ABCG2 inh 13, MEKK2wt confirm 114, MEKK2mut confirm 7 and MEKK3 confirm 106.
Screening Cc1[nH]c2ccccc2c1C(=O)COc1ccccc1F returned MEKK2 mut-MEK5 -39, MEKK2wt PB1 HTS 103, MEKK3 PB1 HTS 106, ABCB1 inh 1 and ABCG2 inh 6.
For C=C1C2(C(=O)Nc3ccc(SC(F)F)cc3)CCC(C2)C1(C)C (configuration not stated) the results were MEKK2 mut-MEK5 8, MEKK2wt PB1 HTS 107, MEKK3 PB1 HTS 98, ABCB1 inh 0 and ABCG2 inh 18.
`COc1nc(-c2ccccc2)ccc1-c1noc(COc2ccccc2)n1` gave MEKK2 mut-MEK5 6, MEKK2wt PB1 HTS 123, MEKK3 PB1 HTS 132*, ABCB1 inh 1, ABCG2 inh 6, MEKK2wt confirm 100, MEKK2mut confirm 0 and MEKK3 confirm 101.
For COc1ccc(CCN(C)C2CCCN(S(=O)(=O)c3ccccc3F)C2)cc1OC (configuration not stated) the results were MEKK2 mut-MEK5 10, MEKK2wt PB1 HTS 111 and MEKK3 PB1 HTS 107.
For O=C(/C=C/c1ccc2c(c1)OCO2)c1cccnc1 the results were MEKK2 mut-MEK5 3, MEKK2wt PB1 HTS 105 and MEKK3 PB1 HTS 106.
For CCn1cc(C(=O)NCCc2ccccc2)c(=O)c2cc(F)c(N3CCN(C)CC3)cc21 the results were MEKK2 mut-MEK5 5, MEKK2wt PB1 HTS 115, MEKK3 PB1 HTS 101, ABCB1 inh 0 and ABCG2 inh -1.
`COc1ccc2c(CSc3nc4nc(C)cc(C)n4n3)cc(=O)oc2c1` gave MEKK2 mut-MEK5 6, MEKK2wt PB1 HTS 123, MEKK3 PB1 HTS 122*, ABCB1 inh 0, ABCG2 inh 1, MEKK2wt confirm 97, MEKK2mut confirm -3 and MEKK3 confirm 100.
For CCN1CCN(Cc2ccc(NC(=O)c3cc(NC(=O)c4cncc(-c5ccc(C#N)cc5)c4)cc(OC)c3)cc2C(F)(F)F)CC1 the results were MEKK2 mut-MEK5 131*, MEKK2wt PB1 HTS 189*, MEKK3 PB1 HTS 118, MEKK2wt confirm 129, MEKK2mut confirm 16 and MEKK3 confirm 38*.
`O=S(=O)(NCCSc1ccccc1)c1ccc2c(c1)OCCO2` gave MEKK2 mut-MEK5 5, MEKK2wt PB1 HTS 107, MEKK3 PB1 HTS 107, ABCB1 inh 0 and ABCG2 inh 0.
Brc1c(CSc2nc3ccccc3s2)nc2ncccn12 was read as MEKK2 mut-MEK5 15, MEKK2wt PB1 HTS 109, MEKK3 PB1 HTS 99, ABCB1 inh 1 and ABCG2 inh 22.
For Cc1nc(N2CCN(c3ccccn3)CC2)c2c(C)c(C(=O)N3CCN(c4ccccc4F)CC3)sc2n1 the results were MEKK2 mut-MEK5 -9, MEKK2wt PB1 HTS 88 and MEKK3 PB1 HTS 93.
Cc1ccc(NC(=S)N/N=C2\CC(C)(C)Oc3ccc(O)cc32)cc1 was read as MEKK2 mut-MEK5 0, MEKK2wt PB1 HTS 102, MEKK3 PB1 HTS 107, ABCB1 inh 0 and ABCG2 inh 0.
COC(=O)c1cc(S(=O)(=O)Nc2cc(OC)cc(OC)c2)c[nH]1 was read as MEKK2 mut-MEK5 8, MEKK2wt PB1 HTS 102 and MEKK3 PB1 HTS 104.
Screening O=C(Cc1csc(Nc2nc(=S)[nH]c3ccccc23)n1)NCCCN1CCN(c2ccccc2F)CC1 returned MEKK2 mut-MEK5 -2, MEKK2wt PB1 HTS 147*, MEKK3 PB1 HTS 110, ABCB1 inh 0, ABCG2 inh 3, MEKK2wt confirm 153, MEKK2mut confirm 31 and MEKK3 confirm 102.
`COc1ccc(CNc2cccc3[nH]c(C(F)(F)F)nc23)cc1OC` gave MEKK2 mut-MEK5 1, MEKK2wt PB1 HTS 107 and MEKK3 PB1 HTS 105.
For CCN(C(=O)CSc1ncccc1C(=O)OC(C)C)c1cccc(C)c1 the results were MEKK2 mut-MEK5 -26, MEKK2wt PB1 HTS -3.0*[inhibitor], MEKK3 PB1 HTS 0.0*[inhibitor], ABCB1 inh 1, ABCG2 inh 2, MEKK2wt confirm 104, MEKK2mut confirm 6 and MEKK3 confirm 107.
COC(=O)Cn1c(=NC(=O)c2ccc(Cl)s2)sc2cc(F)ccc21 was read as MEKK2 mut-MEK5 0, MEKK2wt PB1 HTS 102, MEKK3 PB1 HTS 134*, ABCB1 inh 0, ABCG2 inh -6, MEKK2wt confirm 99, MEKK2mut confirm -1 and MEKK3 confirm 98.
`O=C(Nc1ccccn1)c1cc2cc([N+](=O)[O-])ccc2s1` gave MEKK2 mut-MEK5 79*, MEKK2wt PB1 HTS 103, MEKK3 PB1 HTS 106, ABCB1 inh 1, ABCG2 inh 11, MEKK2wt confirm 105, MEKK2mut confirm 8 and MEKK3 confirm 106.
For Cc1nc2c3ccccc3nc(SCC(=O)c3ccc(Cl)cc3)n2n1 the results were MEKK2 mut-MEK5 -1, MEKK2wt PB1 HTS 100, MEKK3 PB1 HTS 129*, ABCB1 inh 0, ABCG2 inh 1, MEKK2wt confirm 103, MEKK2mut confirm 1 and MEKK3 confirm 107.
For COc1ccc(OC)c(CNn2c(-c3cccc(C)c3)nc3ccccc3c2=O)c1 the results were MEKK2 mut-MEK5 -21, MEKK2wt PB1 HTS 0.0*[inhibitor], MEKK3 PB1 HTS 1.0*[inhibitor], ABCB1 inh 1, ABCG2 inh 9, MEKK2wt confirm 106, MEKK2mut confirm 3 and MEKK3 confirm 106.
For O=C(OCN1C(=O)c2ccccc2C1=O)c1ccc(Cl)nc1 the results were MEKK2 mut-MEK5 5, MEKK2wt PB1 HTS 104 and MEKK3 PB1 HTS 101.
For CC1(C)Cc2nc(N3CCCC3)c(C#N)cc2CO1 the results were MEKK2 mut-MEK5 2, MEKK2wt PB1 HTS 117, MEKK3 PB1 HTS 129*, ABCB1 inh 0, ABCG2 inh 2, MEKK2wt confirm 99, MEKK2mut confirm -7 and MEKK3 confirm 101.

Screening data: PubChem BioAssay, NMMLSC
